Test results taken from ChEMBL document CHEMBL1121486, “Synthesis of nitrosourea derivatives of pyridine and piperidine as potential anticancer agents” (1980).
“And” between values parts separate entries of the source, which are not always exact repeats. Equal entries are not always repeated.

Experiments:
[1] = test system: Lewis lung carcinoma cell line; test: Effect of compound on Lewis Lung carcinoma after single ip injection on day 1 recorded as animal weight difference of the treated and the control (T-C) at OD of 64-2 mg/kg; format: functional, Mus musculus
[2] = test system: Lewis lung carcinoma cell line; test: Effect of compound on Lewis Lung carcinoma after single dose injected intraperitoneally on day 1 recorded as animal weight difference of the treated and the control (T-C) at OD of 64 mg/kg; format: functional, Mus musculus; details: route intraperitoneal
[3] = test system: Mus musculus; test: Compound tested for the effect on total white blood cell count and reported as percentage change from control on day 5 at 40.25 mg/kg (ip); format: functional
How it was run: (§1)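 Total white blood cell count in mice. Treatment was intraperitoneal at the listed mg/kg doses, 10 mice per group. Counts were taken on days 3, 5 and 7 and expressed as % change from control, with the control being each group's predose value. Significance was taken at p ≤ 0.05.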

[4] = test system: Mus musculus; test: Compound tested for the effect on total white blood cell count and reported as percentage change from control on day 5 at 90.5 mg/kg (ip); format: functional; how it was run: as §1
[5] = test system: Mus musculus; test: Compound tested for the effect on total white blood cell count and reported as percentage change from control on day 7 at 40.25 mg/kg (ip); format: functional; how it was run: as §1
[6] = test system: Mus musculus; test: Compound tested for the effect on total white blood cell count and reported as percentage change from control on day 3 at 11.31 mg/kg (ip); format: functional; how it was run: as §1
[7] = test system: Mus musculus; test: Compound tested for the effect on total white blood cell count and reported as percentage change from control on day 3 at 22.63 mg/kg (ip); format: functional; how it was run: as §1
[8] = test system: Mus musculus; test: Compound tested for the effect on total white blood cell count and reported as percentage change from control on day 3 at 40.25 mg/kg (ip); format: functional; how it was run: as §1
[9] = test system: Mus musculus; test: Compound tested for the effect on total white blood cell count and reported as percentage change from control on day 3 at 90.5 mg/kg (ip); format: functional; how it was run: as §1
[10] = test system: Mus musculus; test: Compound tested for the effect on total white blood cell count and reported as percentage change from control on day 5 at 22.63 mg/kg (ip); format: functional; how it was run: as §1
[11] = test system: Lewis lung carcinoma cell line; test: Effect of compound on Lewis Lung carcinoma after single dose injected intraperitoneally on day 1 recorded as percentage of cured animals at OD of 64 mg/kg; details: Mus musculus, route intraperitoneal
[12] = test system: 3EM 37; test: Compound tested for activity against 3EM 37 mouse ependymoblastoma after single ip injection on day 1 at optimal dose of 128 mg/kg (Dose range 256-16); format: functional; details: route intraperitoneal
[13] = test system: 3EM 37; test: Effect of compound on 3EM 37 mouse ependymoblastoma after single ip injection on day 1 recorded as animal weight difference of the treated and the control (T-C) at OD of 100 mg/kg; format: functional; details: route intraperitoneal
[14] = test system: 3EM 37; test: Effect of compound on 3EM 37 mouse ependymoblastoma after single ip injection on day 1 recorded as percentage of cured animals at OD of 100 mg/kg; format: functional; details: route intraperitoneal
[15] = test system: 3EM 37; test: Compound tested for toxicity against 3EM 37 mouse ependymoblastoma after single ip injection on day 1 at optimal dose (OD) of 100 mg/kg on the 5th day after the injection of the compound; (10/10); details: route intraperitoneal

Structure (SMILES)	Optimal dose [1] [mg/kg]	T-C [2] [g]	Change [3] [%]	Change [4] [%]	Change [5] [%]	Change [6] [%]	Change [7] [%]	Change [8] [%]	Change [9] [%]	Change [10]	T/C [11] [%]	Optimal dose [12] [mg/kg]	T-C [13] [g]	T/C [14] [%]	Survival [15]
O=NN(CCCl)C(=O)NCCCl [CARMUSTINE]	32	-3.5	-22	-48	-41	-47	-33	-46	-68	-28% and -42%	>353	–	–	–	–
CC1CCC(NC(=O)N(CCCl)N=O)CC1 (stereo not given) [SEMUSTINE]	–	–	–	–	–	–	–	–	–	–	–	128	1	204	9
